We go through two compounds from ChEMBL document CHEMBL4052588, “Design of a Biased Potent Small Molecule Inhibitor of the Bromodomain and PHD Finger-Containing (BRPF) Proteins Suitable for Cellular and in Vivo Studies” (J Med Chem, 2017).

In data set [1] the target is Transcription initiation factor TFIID subunit 1, TAF1 (Homo sapiens) (UniProt P21675). Kind of data set: Inhibition of human His tagged TAF1 incubated for 30 mins followed by addition of biotinylated peptide and further incubation for 30 mins measured by AlphaScreen assay. On the technique in general: Alpha assays give light when donor and acceptor beads are brought close together.

A further data set deals with T1, Peregrin (Homo sapiens, UniProt P55201).
T1 sequence (P55201 whole entry): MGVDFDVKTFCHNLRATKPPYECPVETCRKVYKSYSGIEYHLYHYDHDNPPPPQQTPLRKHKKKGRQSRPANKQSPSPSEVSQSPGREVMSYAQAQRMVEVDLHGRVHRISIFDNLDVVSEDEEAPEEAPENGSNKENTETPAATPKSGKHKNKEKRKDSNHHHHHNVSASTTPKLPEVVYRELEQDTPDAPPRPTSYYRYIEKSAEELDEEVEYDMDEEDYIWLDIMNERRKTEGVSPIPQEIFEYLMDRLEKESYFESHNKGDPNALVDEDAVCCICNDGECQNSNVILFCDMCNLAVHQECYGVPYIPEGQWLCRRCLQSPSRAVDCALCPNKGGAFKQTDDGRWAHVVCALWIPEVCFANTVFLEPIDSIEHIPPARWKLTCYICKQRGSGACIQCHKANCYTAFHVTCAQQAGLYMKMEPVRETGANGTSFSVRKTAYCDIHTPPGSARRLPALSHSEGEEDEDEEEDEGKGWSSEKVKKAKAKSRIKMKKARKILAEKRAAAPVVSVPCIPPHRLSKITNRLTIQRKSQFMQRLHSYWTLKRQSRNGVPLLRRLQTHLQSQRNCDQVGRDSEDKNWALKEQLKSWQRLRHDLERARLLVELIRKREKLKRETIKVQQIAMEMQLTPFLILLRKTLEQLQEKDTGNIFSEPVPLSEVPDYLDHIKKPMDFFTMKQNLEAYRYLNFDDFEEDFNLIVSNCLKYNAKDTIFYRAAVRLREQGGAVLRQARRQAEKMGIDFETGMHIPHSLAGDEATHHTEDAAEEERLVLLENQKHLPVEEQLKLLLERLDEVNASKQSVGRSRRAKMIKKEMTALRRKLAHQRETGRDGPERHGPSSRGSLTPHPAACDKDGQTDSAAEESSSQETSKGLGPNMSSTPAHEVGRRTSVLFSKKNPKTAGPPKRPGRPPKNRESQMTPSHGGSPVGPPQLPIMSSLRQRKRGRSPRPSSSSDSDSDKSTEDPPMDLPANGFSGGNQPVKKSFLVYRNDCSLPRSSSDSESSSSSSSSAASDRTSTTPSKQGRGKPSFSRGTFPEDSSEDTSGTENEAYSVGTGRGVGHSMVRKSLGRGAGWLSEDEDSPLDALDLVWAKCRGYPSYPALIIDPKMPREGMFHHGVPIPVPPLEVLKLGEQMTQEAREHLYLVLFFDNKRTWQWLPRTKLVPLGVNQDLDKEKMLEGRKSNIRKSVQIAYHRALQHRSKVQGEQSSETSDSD
Kind of data set: Binding affinity to human BRPF1 by isothermal titration calorimetry. The method, boiled down:
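Titration of compound into BRPF1 bromodomain; binding heats recorded per injection, normalized enthalpies fitted by nonlinear least squares to a single-binding-site model to give KD, ΔH and TΔS.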
(In ITC the heat of successive injections is recorded.)

For data set [2], the target named is T2, Bromodomain and PHD finger-containing protein 3 (Homo sapiens, UniProt Q9ULD4).
T2 sequence (Q9ULD4 whole entry): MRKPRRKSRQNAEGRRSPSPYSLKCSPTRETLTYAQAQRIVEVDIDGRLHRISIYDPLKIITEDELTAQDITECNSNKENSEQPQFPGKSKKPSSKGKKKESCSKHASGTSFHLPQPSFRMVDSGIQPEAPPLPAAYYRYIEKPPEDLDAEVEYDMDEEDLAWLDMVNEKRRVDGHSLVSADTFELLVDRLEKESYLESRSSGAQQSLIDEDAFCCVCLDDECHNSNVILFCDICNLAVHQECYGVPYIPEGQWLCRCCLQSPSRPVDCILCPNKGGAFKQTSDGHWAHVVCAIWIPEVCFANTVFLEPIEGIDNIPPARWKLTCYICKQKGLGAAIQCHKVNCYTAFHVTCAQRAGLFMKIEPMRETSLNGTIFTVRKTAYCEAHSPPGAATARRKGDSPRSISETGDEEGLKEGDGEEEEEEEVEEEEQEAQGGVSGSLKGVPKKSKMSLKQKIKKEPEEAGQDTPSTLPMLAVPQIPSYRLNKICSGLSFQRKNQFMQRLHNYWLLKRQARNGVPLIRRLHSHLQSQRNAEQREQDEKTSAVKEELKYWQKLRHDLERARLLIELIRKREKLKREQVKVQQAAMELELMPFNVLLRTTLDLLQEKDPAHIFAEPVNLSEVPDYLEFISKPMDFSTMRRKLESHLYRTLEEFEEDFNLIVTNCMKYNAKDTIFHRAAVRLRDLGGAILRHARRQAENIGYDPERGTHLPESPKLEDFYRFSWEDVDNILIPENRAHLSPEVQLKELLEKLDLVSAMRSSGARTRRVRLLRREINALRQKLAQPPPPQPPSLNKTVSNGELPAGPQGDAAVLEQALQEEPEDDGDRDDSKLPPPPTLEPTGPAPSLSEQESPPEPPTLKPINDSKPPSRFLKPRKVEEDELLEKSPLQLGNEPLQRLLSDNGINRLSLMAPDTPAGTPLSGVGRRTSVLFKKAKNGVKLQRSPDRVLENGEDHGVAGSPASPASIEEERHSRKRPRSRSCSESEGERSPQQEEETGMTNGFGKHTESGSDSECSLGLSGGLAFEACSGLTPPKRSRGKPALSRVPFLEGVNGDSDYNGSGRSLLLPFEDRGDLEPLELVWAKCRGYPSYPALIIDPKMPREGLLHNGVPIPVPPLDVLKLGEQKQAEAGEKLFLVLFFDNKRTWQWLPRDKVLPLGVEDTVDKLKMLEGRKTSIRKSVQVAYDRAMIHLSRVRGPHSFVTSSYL
The experiment in a line: Binding affinity to human BRPF3 by isothermal titration calorimetry.

Data set [3] in a line: Apparent permeability from basolateral to apical side in human Caco2 cells at 10 uM after 2 hrs by LC-MS/MS analysis. In kind it is ADME, cell-based. The following applies: Caco-2. (Caco-2 monolayers are a common model of the intestinal barrier.)
In another data set the target is hERG (KCNH2) (Homo sapiens, UniProt Q12809). Kind of data set: Inhibition of human ERG at 30 uM.
The nature of data set [4]: Growth inhibition of human MOLP8 cells after 72 hrs. Type of data set: functional. The settings on record: MOLP-8, 72 h.
For a further data set, the system named is OCI-LY19. Kind of data set: Growth inhibition of human OCI-LY19 cells after 72 hrs. In kind it is functional. The following applies: OCI-LY19, 72 h.
The subject of another data set is HCC1187. Kind of data set: Growth inhibition of human HCC1187 cells after 72 hrs. In kind it is functional. The settings on record: HCC1187, 72 h.
The next data set concerns ASPC1. The experiment in a line: Growth inhibition of human AsPC1 cells after 72 hrs. Type of data set: functional. The following applies: ASPC1, 72 h.
Data set [5] in a line: Fraction unbound in mouse plasma. In kind it is ADME, cell-free.
Data set [6] is described as follows: Clearance in CD-1 mouse blood at 1 mg/kg, iv administered as bolus. In kind it is ADME, organism-based. The settings on record: whole blood. The gist of the method: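 Female CD-1 mice (n = 3), single dosing: intravenous 1.0 mg/kg, or oral 3.0 mg/kg given as a suspension. Blood levels were followed over time to derive clearance, volume of distribution, elimination half-life, Cmax, Tmax, AUC0−∞, oral bioavailability and fraction absorbed.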

One may read the IC50 as the concentration at which inhibition is half-maximal. A higher IC50 goes with weaker potency. Usually Kd stands for the constant that tells how readily two partners part at equilibrium. By Papp B→A is commonly meant the apparent permeability from the basolateral to the apical side of a cell layer. Broadly, the inhibition is the share of the control response that was lost under treatment. A higher inhibition goes with a strong effect. Broadly, the GI50 is the concentration that inhibits growth by half. What is called fraction unbound is the share of the substance not bound to proteins or other matrix. What is called clearance is the volume of plasma or blood freed of the substance per unit of time. High values mean a high capacity for elimination, low ones a low capacity for elimination.

Chain of Transcription initiation factor TFIID subunit 1, TAF1 (Homo sapiens) (P21675 whole entry, looked up): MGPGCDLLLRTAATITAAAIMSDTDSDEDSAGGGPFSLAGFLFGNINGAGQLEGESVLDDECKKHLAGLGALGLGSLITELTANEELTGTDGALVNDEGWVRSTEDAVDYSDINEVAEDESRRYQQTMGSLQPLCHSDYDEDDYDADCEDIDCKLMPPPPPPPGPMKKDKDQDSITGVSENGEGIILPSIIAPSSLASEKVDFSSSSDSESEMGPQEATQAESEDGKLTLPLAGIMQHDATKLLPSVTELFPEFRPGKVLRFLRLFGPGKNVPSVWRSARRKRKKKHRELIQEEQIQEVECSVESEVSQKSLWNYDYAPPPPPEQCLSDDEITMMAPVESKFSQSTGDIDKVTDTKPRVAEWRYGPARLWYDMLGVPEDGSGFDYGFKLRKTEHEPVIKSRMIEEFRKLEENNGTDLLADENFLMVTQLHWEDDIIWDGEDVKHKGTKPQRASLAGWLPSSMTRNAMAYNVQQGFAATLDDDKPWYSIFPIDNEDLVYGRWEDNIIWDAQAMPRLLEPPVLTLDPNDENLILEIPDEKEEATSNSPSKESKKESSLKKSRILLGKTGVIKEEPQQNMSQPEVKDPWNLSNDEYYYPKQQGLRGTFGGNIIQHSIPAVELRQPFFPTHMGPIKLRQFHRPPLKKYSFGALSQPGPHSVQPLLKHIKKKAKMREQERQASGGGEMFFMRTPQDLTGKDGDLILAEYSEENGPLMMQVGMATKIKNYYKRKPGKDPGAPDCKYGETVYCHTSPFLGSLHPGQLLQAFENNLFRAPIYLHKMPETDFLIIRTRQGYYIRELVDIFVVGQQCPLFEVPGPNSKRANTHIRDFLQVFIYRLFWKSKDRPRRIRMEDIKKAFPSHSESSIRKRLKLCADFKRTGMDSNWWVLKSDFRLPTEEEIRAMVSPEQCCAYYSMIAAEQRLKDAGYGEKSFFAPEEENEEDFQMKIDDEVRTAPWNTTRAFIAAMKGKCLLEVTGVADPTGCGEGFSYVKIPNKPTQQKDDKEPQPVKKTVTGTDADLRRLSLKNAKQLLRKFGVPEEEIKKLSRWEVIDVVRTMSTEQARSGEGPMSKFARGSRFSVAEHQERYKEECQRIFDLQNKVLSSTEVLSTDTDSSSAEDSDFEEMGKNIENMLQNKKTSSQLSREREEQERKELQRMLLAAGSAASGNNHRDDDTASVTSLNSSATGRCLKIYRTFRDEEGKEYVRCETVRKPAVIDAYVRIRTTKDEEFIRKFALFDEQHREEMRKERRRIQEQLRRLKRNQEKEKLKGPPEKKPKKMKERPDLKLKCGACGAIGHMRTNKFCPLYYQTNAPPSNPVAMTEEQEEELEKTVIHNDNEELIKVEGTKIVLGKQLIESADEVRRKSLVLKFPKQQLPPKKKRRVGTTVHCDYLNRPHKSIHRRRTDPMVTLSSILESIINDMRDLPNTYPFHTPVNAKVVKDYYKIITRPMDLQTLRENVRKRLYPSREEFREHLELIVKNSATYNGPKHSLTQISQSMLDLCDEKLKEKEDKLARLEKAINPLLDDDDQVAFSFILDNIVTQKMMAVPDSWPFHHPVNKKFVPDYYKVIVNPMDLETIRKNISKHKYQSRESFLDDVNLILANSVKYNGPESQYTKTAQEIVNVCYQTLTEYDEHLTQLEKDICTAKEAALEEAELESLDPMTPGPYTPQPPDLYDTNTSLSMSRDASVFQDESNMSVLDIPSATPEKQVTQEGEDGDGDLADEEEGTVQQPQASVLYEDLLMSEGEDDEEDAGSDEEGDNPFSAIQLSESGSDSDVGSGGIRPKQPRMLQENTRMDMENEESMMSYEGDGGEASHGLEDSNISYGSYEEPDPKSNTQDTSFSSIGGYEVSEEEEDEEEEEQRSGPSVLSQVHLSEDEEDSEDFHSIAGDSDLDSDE
Chain of hERG (KCNH2) (Q12809 whole entry): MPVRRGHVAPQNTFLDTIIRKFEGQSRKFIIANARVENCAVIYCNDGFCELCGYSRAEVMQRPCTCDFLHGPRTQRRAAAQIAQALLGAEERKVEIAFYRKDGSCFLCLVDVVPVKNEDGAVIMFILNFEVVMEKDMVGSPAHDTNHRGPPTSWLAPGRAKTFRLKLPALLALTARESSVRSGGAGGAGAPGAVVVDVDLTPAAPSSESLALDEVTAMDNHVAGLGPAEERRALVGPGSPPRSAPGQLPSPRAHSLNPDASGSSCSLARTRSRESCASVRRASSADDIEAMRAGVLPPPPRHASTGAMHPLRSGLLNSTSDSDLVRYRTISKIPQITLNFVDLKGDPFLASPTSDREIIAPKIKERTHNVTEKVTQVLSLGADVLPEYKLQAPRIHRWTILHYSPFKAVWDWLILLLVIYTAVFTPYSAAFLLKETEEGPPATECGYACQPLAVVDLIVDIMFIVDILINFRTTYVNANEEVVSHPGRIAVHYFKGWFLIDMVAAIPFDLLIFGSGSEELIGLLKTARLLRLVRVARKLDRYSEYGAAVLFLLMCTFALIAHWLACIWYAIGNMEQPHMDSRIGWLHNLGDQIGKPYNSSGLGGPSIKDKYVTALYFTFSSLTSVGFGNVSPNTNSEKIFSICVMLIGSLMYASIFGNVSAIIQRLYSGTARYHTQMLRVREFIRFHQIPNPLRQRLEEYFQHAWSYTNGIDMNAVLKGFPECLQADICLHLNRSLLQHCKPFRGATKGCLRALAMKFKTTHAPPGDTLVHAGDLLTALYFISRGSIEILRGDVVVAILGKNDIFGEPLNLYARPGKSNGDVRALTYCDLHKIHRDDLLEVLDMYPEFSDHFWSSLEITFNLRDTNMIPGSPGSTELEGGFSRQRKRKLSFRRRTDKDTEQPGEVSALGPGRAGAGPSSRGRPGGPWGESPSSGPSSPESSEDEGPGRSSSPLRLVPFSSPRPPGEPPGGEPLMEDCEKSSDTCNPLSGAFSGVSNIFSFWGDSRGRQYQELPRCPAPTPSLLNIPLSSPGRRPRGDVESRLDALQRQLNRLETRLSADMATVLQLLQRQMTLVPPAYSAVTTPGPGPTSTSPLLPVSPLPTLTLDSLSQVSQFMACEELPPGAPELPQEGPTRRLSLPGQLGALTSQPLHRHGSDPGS

`CCc1cc2cc(NS(=O)(=O)c3ccc(C#N)cc3)ccc2n(CC)c1=O`: in [1], the IC50 is > 20 µM.
On to `Cc1cc2cc(NS(=O)(=O)c3ccc(C#N)cc3)ccc2n(C)c1=O`, for which the dissociation constant (Kd) at Peregrin was found to be 40 nM; in data set [2], 940 nM. Also, in [3], the apparent permeability from basolateral to apical (Papp B→A) at 2 h, 10 µM worked out at 50 ×10⁻⁶ cm/s. The compound also had an inhibition at 30 µM against hERG (KCNH2) of 45.6%. Moreover, the GI50 (in data set [4]; with OCI-LY19; in the data set on HCC1187; in the data set with ASPC1) was 1 to 10 µM each time. The compound also came in with a fraction unbound in data set [5] of 0.03. For the same compound, the clearance in [6] stood at 4 mL/min/kg.
